Tested on: Plasmodium falciparum
Experiment: Antimalarial activity against chloroquine-sensitive Plasmodium falciparum 3D7 assessed as growth inhibition by [3H]hypoxanthine incorporation assay
Type: functional, organism-based
Conditions: not given
Outline: (§1)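 Asynchronous P. falciparum culture (65-75% rings, 0.5% parasitemia) at 2.5% final hematocrit, with triplicate 3-fold drug dilutions (10.0 to 0.0041 μg/mL) in RPMI 1640 with 0.5% Albumax II, glucose, L-glutamine and 5 μM hypoxanthine. DMSO was ≤0.01% final. After 24 h at 37 °C in 5% CO2, [3H]hypoxanthine (0.2 μCi/well) was added for a further 24 h. Plates were frozen and harvested, incorporation counted by scintillation, and IC50 obtained by curve fitting.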

Row | Compound | IC50 [nM]
1 | C[C@H]1[C@H](c2ccc(CN3CCOCC3)n2C)O[C@@H]2O[C@@]3(C)CC[C@H]4[C@H](C)CC[C@@H]1[C@@]24OO3 | 3.5
2 | C[C@H]1[C@H](c2ccc(CN(C)C)n2C)O[C@@H]2O[C@@]3(C)CC[C@H]4[C@H](C)CC[C@@H]1[C@@]24OO3 | 31.6
3 | CCN(CC)Cc1ccc([C@@H]2O[C@@H]3O[C@@]4(C)CC[C@H]5[C@H](C)CC[C@@H]([C@H]2C)[C@@]35OO4)[nH]1 | 75.8
4 | C[C@H]1[C@H](c2cccn2C)O[C@@H]2O[C@@]3(C)CC[C@H]4[C@H](C)CC[C@@H]1[C@@]24OO3 | 5.2
5 | CC(C)N1CCN(Cc2ccc([C@@H]3O[C@@H]4O[C@@]5(C)CC[C@H]6[C@H](C)CC[C@@H]([C@H]3C)[C@@]46OO5)[nH]2)CC1 | 8.5
6 | C[C@H]1[C@H](c2ccc(CN3CCN(C)CC3)n2C)O[C@@H]2O[C@@]3(C)CC[C@H]4[C@H](C)CC[C@@H]1[C@@]24OO3 | 6.5
7 | C[C@H]1[C@H](c2ccc(CN(C)C)[nH]2)O[C@@H]2O[C@@]3(C)CC[C@H]4[C@H](C)CC[C@@H]1[C@@]24OO3 | 20.5
8 | CO[C@H]1O[C@@H]2O[C@@]3(C)CC[C@H]4[C@H](C)CC[C@@H]([C@H]1C)[C@@]24OO3 [ARTEMETHER] | 4.2
9 | C[C@@H]1CC[C@H]2[C@@H](C)C(=O)O[C@@H]3O[C@@]4(C)CC[C@@H]1[C@]32OO4 [ARTEMISININ] | 12.8

Tested on: Plasmodium berghei
Experiment: Antimalarial activity against Plasmodium berghei ANKA infected NMRI mice (Mus musculus) assessed as reduction of parasitemia at 10 mg/kg, intraperitoneally 4 consecutive doses for 3 days measured on day 4 by FACS analysis
Conditions: ip

Row | Compound | inhibition in vivo at 10 mg/kg [%]
10 | CC(C)N1CCN(Cc2ccc([C@@H]3O[C@@H]4O[C@@]5(C)CC[C@H]6[C@H](C)CC[C@@H]([C@H]3C)[C@@]46OO5)[nH]2)CC1 | 90
11 | C[C@H]1[C@H](c2ccc(CN3CCN(C)CC3)n2C)O[C@@H]2O[C@@]3(C)CC[C@H]4[C@H](C)CC[C@@H]1[C@@]24OO3 | 100
12 | C[C@H]1[C@H](OC(=O)CCC(=O)O)O[C@@H]2O[C@@]3(C)CC[C@H]4[C@H](C)CC[C@@H]1[C@@]24OO3 [ARTESUNATE] | 98

Tested on: Plasmodium berghei
Experiment: Antimalarial activity against Plasmodium berghei ANKA infected NMRI mice (Mus musculus) assessed as mean survival time at 10 mg/kg, intraperitoneally 4 consecutive doses for 3 days measured on day 4 by FACS analysis
Conditions: route intraperitoneal

Row | Compound | MSD [days]
13 | CC(C)N1CCN(Cc2ccc([C@@H]3O[C@@H]4O[C@@]5(C)CC[C@H]6[C@H](C)CC[C@@H]([C@H]3C)[C@@]46OO5)[nH]2)CC1 | 6
14 | C[C@H]1[C@H](c2ccc(CN3CCN(C)CC3)n2C)O[C@@H]2O[C@@]3(C)CC[C@H]4[C@H](C)CC[C@@H]1[C@@]24OO3 | 9
15 | C[C@H]1[C@H](OC(=O)CCC(=O)O)O[C@@H]2O[C@@]3(C)CC[C@H]4[C@H](C)CC[C@@H]1[C@@]24OO3 [ARTESUNATE] | 8

Tested on: Plasmodium falciparum
Experiment: Antimalarial activity against chloroquine-resistant Plasmodium falciparum K1 (Thailand) assessed as growth inhibition by [3H]hypoxanthine incorporation assay relative to artemisinin
Type: functional
Conditions: not given

Row | Compound | Ratio IC50
16 | C[C@H]1[C@H](c2ccc(CN3CCOCC3)n2C)O[C@@H]2O[C@@]3(C)CC[C@H]4[C@H](C)CC[C@@H]1[C@@]24OO3 | 4.32
17 | CC(C)N1CCN(Cc2ccc([C@@H]3O[C@@H]4O[C@@]5(C)CC[C@H]6[C@H](C)CC[C@@H]([C@H]3C)[C@@]46OO5)[nH]2)CC1 | 2.34
18 | C[C@H]1[C@H](c2ccc(CN3CCN(C)CC3)n2C)O[C@@H]2O[C@@]3(C)CC[C@H]4[C@H](C)CC[C@@H]1[C@@]24OO3 | 2.16
19 | CO[C@H]1O[C@@H]2O[C@@]3(C)CC[C@H]4[C@H](C)CC[C@@H]([C@H]1C)[C@@]24OO3 [ARTEMETHER] | 2.41

Tested on: Plasmodium berghei
Experiment: Antimalarial activity against Plasmodium berghei ANKA infected NMRI mice (Mus musculus) assessed as reduction of parasitemia treated perorally for 3 days measured on day 4
Type: functional
Conditions: po

Row | Compound | ED50 [mg/kg] | ED90 [mg/kg]
20 | C[C@H]1[C@H](c2ccc(CN3CCOCC3)n2C)O[C@@H]2O[C@@]3(C)CC[C@H]4[C@H](C)CC[C@@H]1[C@@]24OO3 | 1.77 | 5.2
21 | C[C@H]1[C@H](c2cccn2C)O[C@@H]2O[C@@]3(C)CC[C@H]4[C@H](C)CC[C@@H]1[C@@]24OO3 | 4.5 | 8.5
22 | C[C@H]1[C@H](c2ccc(CN3CCN(C)CC3)n2C)O[C@@H]2O[C@@]3(C)CC[C@H]4[C@H](C)CC[C@@H]1[C@@]24OO3 | 1.99 | 5.34
23 | CO[C@H]1O[C@@H]2O[C@@]3(C)CC[C@H]4[C@H](C)CC[C@@H]([C@H]1C)[C@@]24OO3 [ARTEMETHER] | – | 10.6
24 | C[C@H]1[C@H](OC(=O)CCC(=O)O)O[C@@H]2O[C@@]3(C)CC[C@H]4[C@H](C)CC[C@@H]1[C@@]24OO3 [ARTESUNATE] | 3.23 | > 10

Tested on: not listed separately
Experiment: Therapeutic index, ratio of IC50 for human KB cells to IC50 for Plasmodium falciparum 3D7
Type: cell-based
Conditions: KB cells (cytotoxicity) versus Plasmodium falciparum 3D7, read-out: TI

Row | Compound | selectivity ratio
25 | C[C@H]1[C@H](c2ccc(CN3CCOCC3)n2C)O[C@@H]2O[C@@]3(C)CC[C@H]4[C@H](C)CC[C@@H]1[C@@]24OO3 | 24600
26 | C[C@H]1[C@H](c2cccn2C)O[C@@H]2O[C@@]3(C)CC[C@H]4[C@H](C)CC[C@@H]1[C@@]24OO3 | 11600
27 | CC(C)N1CCN(Cc2ccc([C@@H]3O[C@@H]4O[C@@]5(C)CC[C@H]6[C@H](C)CC[C@@H]([C@H]3C)[C@@]46OO5)[nH]2)CC1 | 5330
28 | C[C@H]1[C@H](c2ccc(CN3CCN(C)CC3)n2C)O[C@@H]2O[C@@]3(C)CC[C@H]4[C@H](C)CC[C@@H]1[C@@]24OO3 | 14800
29 | C[C@H]1[C@H](c2ccc(CN(C)C)[nH]2)O[C@@H]2O[C@@]3(C)CC[C@H]4[C@H](C)CC[C@@H]1[C@@]24OO3 | 2130
30 | C[C@@H]1CC[C@H]2[C@@H](C)C(=O)O[C@@H]3O[C@@]4(C)CC[C@@H]1[C@]32OO4 [ARTEMISININ] | > 27700

Tested on: KB
Experiment: Cytotoxicity against human KB cells after 72 hrs by alamar blue assay
Type: cell-based
Conditions: not given
Outline: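 KB cells seeded at 4 × 10^4 cells/mL in RPMI 1640 with 10% heat-inactivated fetal calf serum and grown 24 h at 37 °C in 5% CO2. Compound dilution series added in triplicate for 72 h, with podophyllotoxin as positive control. AlamarBlue added for 2-4 h; fluorescence read at ex 530/em 585 nm and IC50 obtained by curve fitting.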

Row | Compound | IC50 [nM]
31 | C[C@H]1[C@H](c2ccc(CN3CCOCC3)n2C)O[C@@H]2O[C@@]3(C)CC[C@H]4[C@H](C)CC[C@@H]1[C@@]24OO3 | 86200
32 | C[C@H]1[C@H](c2cccn2C)O[C@@H]2O[C@@]3(C)CC[C@H]4[C@H](C)CC[C@@H]1[C@@]24OO3 | 60300
33 | CC(C)N1CCN(Cc2ccc([C@@H]3O[C@@H]4O[C@@]5(C)CC[C@H]6[C@H](C)CC[C@@H]([C@H]3C)[C@@]46OO5)[nH]2)CC1 | 45300
34 | C[C@H]1[C@H](c2ccc(CN3CCN(C)CC3)n2C)O[C@@H]2O[C@@]3(C)CC[C@H]4[C@H](C)CC[C@@H]1[C@@]24OO3 | 96500
35 | C[C@H]1[C@H](c2ccc(CN(C)C)[nH]2)O[C@@H]2O[C@@]3(C)CC[C@H]4[C@H](C)CC[C@@H]1[C@@]24OO3 | 43600
36 | C[C@@H]1CC[C@H]2[C@@H](C)C(=O)O[C@@H]3O[C@@]4(C)CC[C@@H]1[C@]32OO4 [ARTEMISININ] | > 354000
37 | CCN(CC)CCCC(C)Nc1ccnc2cc(Cl)ccc12 (configuration not stated) [CHLOROQUINE PHOSPHATE] | 112000

Tested on: Plasmodium falciparum
Experiment: Antimalarial activity against chloroquine-resistant Plasmodium falciparum K1 (Thailand) assessed as growth inhibition by [3H]hypoxanthine incorporation assay
Type: functional, organism-based
Conditions: not given
Outline: as §1

Row | Compound | IC50 [nM]
38 | C[C@H]1[C@H](c2ccc(CN3CCOCC3)n2C)O[C@@H]2O[C@@]3(C)CC[C@H]4[C@H](C)CC[C@@H]1[C@@]24OO3 | 1.9
39 | CC(C)N1CCN(Cc2ccc([C@@H]3O[C@@H]4O[C@@]5(C)CC[C@H]6[C@H](C)CC[C@@H]([C@H]3C)[C@@]46OO5)[nH]2)CC1 | 3.5
40 | C[C@H]1[C@H](c2ccc(CN3CCN(C)CC3)n2C)O[C@@H]2O[C@@]3(C)CC[C@H]4[C@H](C)CC[C@@H]1[C@@]24OO3 | 3.8
41 | C[C@@H]1CC[C@H]2[C@@H](C)C(=O)O[C@@H]3O[C@@]4(C)CC[C@@H]1[C@]32OO4 [ARTEMISININ] | 8.2

Tested on: Plasmodium falciparum
Experiment: Antimalarial activity against chloroquine-sensitive Plasmodium falciparum 3D7 assessed as growth inhibition by [3H]hypoxanthine incorporation assay relative to artemisinin
Type: functional
Conditions: not given

Row | Compound | Ratio IC50
42 | C[C@H]1[C@H](c2ccc(CN3CCOCC3)n2C)O[C@@H]2O[C@@]3(C)CC[C@H]4[C@H](C)CC[C@@H]1[C@@]24OO3 | 3.66
43 | C[C@H]1[C@H](c2ccc(CN(C)C)n2C)O[C@@H]2O[C@@]3(C)CC[C@H]4[C@H](C)CC[C@@H]1[C@@]24OO3 | 0.4
44 | CCN(CC)Cc1ccc([C@@H]2O[C@@H]3O[C@@]4(C)CC[C@H]5[C@H](C)CC[C@@H]([C@H]2C)[C@@]35OO4)[nH]1 | 0.17
45 | C[C@H]1[C@H](c2cccn2C)O[C@@H]2O[C@@]3(C)CC[C@H]4[C@H](C)CC[C@@H]1[C@@]24OO3 | 2.46
46 | CC(C)N1CCN(Cc2ccc([C@@H]3O[C@@H]4O[C@@]5(C)CC[C@H]6[C@H](C)CC[C@@H]([C@H]3C)[C@@]46OO5)[nH]2)CC1 | 1.51
47 | C[C@H]1[C@H](c2ccc(CN3CCN(C)CC3)n2C)O[C@@H]2O[C@@]3(C)CC[C@H]4[C@H](C)CC[C@@H]1[C@@]24OO3 | 1.97
48 | C[C@H]1[C@H](c2ccc(CN(C)C)[nH]2)O[C@@H]2O[C@@]3(C)CC[C@H]4[C@H](C)CC[C@@H]1[C@@]24OO3 | 0.62

Tested on: Plasmodium berghei
Experiment: Antimalarial activity against Plasmodium berghei ANKA infected Swiss CD1 mice (Mus musculus) assessed as reduction of parasitemia at 30 mg/kg, perorally administered after 3 hrs of infection for 3 days measured on day 4 relative to control
Type: functional
Conditions: route oral
Outline: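 Male Swiss CD-1 mice (20 g) infected iv with 4 × 10^6 P. berghei ANKA-infected red cells on day 0, in groups of five. Compound was given orally in standard suspending vehicle (carboxymethylcellulose, benzyl alcohol, Tween 80, saline), 3 × 30 mg/kg, starting 3 h post-infection, once daily. Parasitemia was counted on Giemsa-stained smears on day 4 and expressed as % inhibition versus the untreated group mean.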

Row | Compound | inhibition in vivo at 30 mg/kg [%]
49 | C[C@H]1[C@H](c2ccc(CN3CCOCC3)n2C)O[C@@H]2O[C@@]3(C)CC[C@H]4[C@H](C)CC[C@@H]1[C@@]24OO3 | 100
50 | CC(C)N1CCN(Cc2ccc([C@@H]3O[C@@H]4O[C@@]5(C)CC[C@H]6[C@H](C)CC[C@@H]([C@H]3C)[C@@]46OO5)[nH]2)CC1 | 90.5
51 | C[C@H]1[C@H](c2ccc(CN3CCN(C)CC3)n2C)O[C@@H]2O[C@@]3(C)CC[C@H]4[C@H](C)CC[C@@H]1[C@@]24OO3 | 100
52 | CO[C@H]1O[C@@H]2O[C@@]3(C)CC[C@H]4[C@H](C)CC[C@@H]([C@H]1C)[C@@]24OO3 [ARTEMETHER] | 100
53 | C[C@H]1[C@H](OC(=O)CCC(=O)O)O[C@@H]2O[C@@]3(C)CC[C@H]4[C@H](C)CC[C@@H]1[C@@]24OO3 [ARTESUNATE] | 100
